From ChEMBL document CHEMBL3588757, “Structure-based design, synthesis and biological testing of piperazine-linked bis-epipodophyllotoxin etoposide analogs” (Bioorg Med Chem, 2015)

What was measured:
Assay type in all cases: functional
[1] = test system: MOLT-4; experiment: Cytotoxicity against human MOLT4 cells assessed as cell growth at 50 uM by SRB assay; conditions: read-out: Activity
[2] = test system: SF-539; experiment: Cytotoxicity against human SF539 cells assessed as cell growth at 0.5 uM by SRB assay; conditions: read-out: Activity
[3] = test system: NCI-H322M; experiment: Cytotoxicity against human NCI-H322M cells assessed as cell growth at 0.005 uM by SRB assay; conditions: read-out: Activity
[4] = test system: SW-620; experiment: Cytotoxicity against human SW620 cells assessed as cell growth at 0.5 uM by SRB assay; conditions: read-out: Activity
[5] = test system: T47D; experiment: Cytotoxicity against human T47D cells assessed as cell growth at 0.05 uM by SRB assay; conditions: read-out: Activity
[6] = test system: OVCAR-5; experiment: Cytotoxicity against human OVCAR5 cells assessed as cell growth at 0.05 uM by SRB assay; conditions: read-out: Activity
[7] = test system: OVCAR-4; experiment: Cytotoxicity against human OVCAR4 cells assessed as cell growth at 0.005 uM by SRB assay; conditions: read-out: Activity
[8] = test system: SF-295; experiment: Cytotoxicity against human SF295 cells assessed as cell growth at 5 uM by SRB assay; conditions: read-out: Activity
[9] = test system: COLO 205; experiment: Cytotoxicity against human COLO205 cells assessed as cell growth at 0.05 uM by SRB assay; conditions: read-out: Activity
[10] = test system: SF-268; experiment: Cytotoxicity against human SF268 cells by SRB assay
Outline: (§1)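 NCI-60 panel screen; 5-dose testing giving GI50 per cell line, plus a single 10 µM one-dose test. Method details not given beyond the NCI screen.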

[11] = test system: MDA-MB-468; experiment: Cytotoxicity against human MDA-MB-468 cells by SRB assay; outline: as §1
[12] = test system: A498; experiment: Cytotoxicity against human A498 cells assessed as cell growth at 0.005 uM by SRB assay; conditions: read-out: Activity
[13] = test system: NCI-H460; experiment: Cytotoxicity against human NCI-H460 cells assessed as cell growth at 50 uM by SRB assay; conditions: read-out: Activity
[14] = test system: SK-MEL-28; experiment: Cytotoxicity against human SK-MEL-28 cells assessed as cell growth at 50 uM by SRB assay; conditions: read-out: Activity
[15] = test system: MDA-MB-231; experiment: Cytotoxicity against human MDA-MB-231/ATCC cells assessed as cell growth at 50 uM by SRB assay; conditions: read-out: Activity
[16] = test system: SK-OV-3; experiment: Cytotoxicity against human SKOV3 cells by SRB assay; outline: as §1
[17] = test system: HCT-15; experiment: Cytotoxicity against human HCT15 cells assessed as cell growth at 0.05 uM by SRB assay; conditions: read-out: Activity
Outline: (§2)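 Measured in the NCI-60 human tumour cell line panel using five-dose testing. Growth was recorded at each dose for each cell line, and a GI50 was derived for each line.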

[18] = test system: LOX IMVI; experiment: Cytotoxicity against human LOXIMVI cells assessed as cell growth at 50 uM by SRB assay; conditions: read-out: Activity
[19] = test system: NCI-H460; experiment: Cytotoxicity against human NCI-H460 cells assessed as cell growth at 0.5 uM by SRB assay; conditions: read-out: Activity
[20] = test system: OVCAR-8; experiment: Cytotoxicity against human OVCAR8 cells assessed as cell growth at 50 uM by SRB assay; conditions: read-out: Activity
[21] = test system: SNB-75; experiment: Cytotoxicity against human SNB75 cells by SRB assay; outline: as §1
[22] = test system: NCI-H522; experiment: Cytotoxicity against human NCI-H522 cells by SRB assay; outline: as §1
[23] = test system: A498; experiment: Cytotoxicity against human A498 cells by SRB assay
[24] = test system: SN12C; experiment: Cytotoxicity against human SN12C cells assessed as cell growth at 0.05 uM by SRB assay; conditions: read-out: Activity
[25] = test system: MCF7; experiment: Cytotoxicity against human MCF7 cells by SRB assay; outline: as §1
[26] = test system: HCT-15; experiment: Cytotoxicity against human HCT15 cells assessed as cell growth at 50 uM by SRB assay; conditions: read-out: Activity; outline: as §2
[27] = test system: LOX IMVI; experiment: Cytotoxicity against human LOXIMVI cells by SRB assay; outline: as §1
[28] = test system: NCI-H23; experiment: Cytotoxicity against human NCI-H23 cells assessed as cell growth at 50 uM by SRB assay; conditions: read-out: Activity
[29] = Cytotoxicity against human Hs578T cells assessed as cell growth at 0.05 uM by SRB assay; conditions: Hs-578T, read-out: Activity; outline: as §2
[30] = test system: UO-31; experiment: Cytotoxicity against human UO31 cells assessed as cell growth at 0.5 uM by SRB assay; conditions: read-out: Activity
[31] = test system: KM12; experiment: Cytotoxicity against human KM12 cells assessed as cell growth at 50 uM by SRB assay; conditions: read-out: Activity
[32] = test system: HCC 2998; experiment: Cytotoxicity against human HCC2998 cells assessed as cell growth at 50 uM by SRB assay; conditions: read-out: Activity; outline: as §2
[33] = test system: OVCAR-4; experiment: Cytotoxicity against human OVCAR4 cells assessed as cell growth at 0.05 uM by SRB assay; conditions: read-out: Activity
[34] = test system: SNB-19; experiment: Cytotoxicity against human SNB19 cells assessed as cell growth at 5 uM by SRB assay; conditions: read-out: Activity
[35] = test system: OVCAR-3; experiment: Cytotoxicity against human OVCAR3 cells assessed as cell growth at 0.05 uM by SRB assay; conditions: read-out: Activity
[36] = test system: OVCAR-4; experiment: Cytotoxicity against human OVCAR4 cells assessed as cell growth at 5 uM by SRB assay; conditions: read-out: Activity
[37] = Cytotoxicity against human Hs578T cells assessed as cell growth at 0.5 uM by SRB assay; conditions: Hs-578T, read-out: Activity; outline: as §2
[38] = test system: NCI-H522; experiment: Cytotoxicity against human NCI-H522 cells assessed as cell growth at 5 uM by SRB assay; conditions: read-out: Activity
[39] = test system: SK-MEL-28; experiment: Cytotoxicity against human SK-MEL-28 cells by SRB assay; outline: as §1
[40] = read-out: LC50 (the source's name)
[41] = read-out: pLC50 (the source's name) (converted)

COc1cc([C@@H]2c3cc4c(cc3[C@@H](NC(=O)CN3CCN(CCCCCCCCCCN5CCN(CC(=O)N[C@@H]6c7cc8c(cc7[C@@H](c7cc(OC)c(O)c(OC)c7)[C@H]7C(=O)OC[C@@H]76)OCO8)CC5)CC3)[C@H]3COC(=O)[C@H]23)OCO4)cc(OC)c1O
growth at 50 µM [1]: -100% | growth at 0.5 µM [2]: 13% | growth at 0.005 µM [3]: 96% | growth at 0.5 µM [4]: 46% | growth at 0.05 µM [5]: 81% | growth at 0.05 µM [6]: 83% | growth at 0.005 µM [7]: 98% | growth at 5 µM [8]: 17% | growth at 0.05 µM [9]: 90% | GI50 ([10]; read-out: GI50): 0.452 µM | CC50 [10, 40]: > 50 µM | TGI ([10]; read-out: TGI): 1.94 µM | GI50 ([10]; read-out: pGI50 (converted)): 0.457 µM | CC50 [10, 41]: > 50.1 µM | TGI ([10]; read-out: pTGI (converted)): 1.95 µM | GI50 ([11]; read-out: GI50): 0.844 µM | CC50 [11, 40]: 16.9 µM | TGI ([11]; read-out: TGI): 2.62 µM | GI50 ([11]; read-out: pGI50 (converted)): 0.851 µM | CC50 [11, 41]: 17 µM | TGI ([11]; read-out: pTGI (converted)): 2.63 µM | growth at 0.005 µM [12]: 73% | growth at 50 µM [13]: -81% | growth at 50 µM [14]: -83% | growth at 50 µM [15]: -54% | GI50 ([16]; read-out: GI50): 0.557 µM | CC50 [16, 40]: 16.5 µM | TGI ([16]; read-out: TGI): 5.43 µM | GI50 ([16]; read-out: pGI50 (converted)): 0.562 µM | CC50 [16, 41]: 16.6 µM | TGI ([16]; read-out: pTGI (converted)): 5.37 µM | growth at 0.05 µM [17]: 80% | growth at 50 µM [18]: 3% | growth at 0.5 µM [19]: 94% | growth at 50 µM [20]: -19% | GI50 ([21]; read-out: GI50): 0.228 µM | CC50 [21, 40]: > 50 µM | TGI ([21]; read-out: TGI): 2.75 µM | GI50 ([21]; read-out: pGI50 (converted)): 0.229 µM | CC50 [21, 41]: > 50.1 µM | TGI ([21]; read-out: pTGI (converted)): 2.75 µM | GI50 ([22]; read-out: GI50): 0.032 µM | CC50 [22, 40]: 4.38 µM | TGI ([22]; read-out: TGI): 0.797 µM | GI50 ([22]; read-out: pGI50 (converted)): 0.0324 µM | CC50 [22, 41]: 4.37 µM | TGI ([22]; read-out: pTGI (converted)): 0.794 µM | CC50 [23, 40]: 14.6 µM | GI50 ([23]; read-out: pGI50 (converted)): 0.513 µM | CC50 [23, 41]: 14.8 µM | TGI ([23]; read-out: pTGI (converted)): 3.55 µM | growth at 0.05 µM [24]: 80% | GI50 ([25]; read-out: GI50): 0.114 µM | CC50 [25, 40]: 37.4 µM | TGI ([25]; read-out: TGI): 8.5 µM | GI50 ([25]; read-out: pGI50 (converted)): 0.115 µM | CC50 [25, 41]: 37.2 µM | TGI ([25]; read-out: pTGI (converted)): 8.51 µM | growth at 50 µM [26]: -64% | GI50 ([27]; read-out: GI50): 0.0731 µM | GI50 ([27]; read-out: pGI50 (converted)): 0.0724 µM | growth at 50 µM [28]: -92% | growth at 0.05 µM [29]: 95% | growth at 0.5 µM [30]: 76% | growth at 50 µM [31]: -31% | growth at 50 µM [32]: -100% | growth at 0.05 µM [33]: 94% | growth at 5 µM [34]: -81% | growth at 0.05 µM [35]: 73% | growth at 5 µM [36]: -28% | growth at 0.5 µM [37]: 77% | growth at 5 µM [38]: -54% | GI50 ([39]; read-out: GI50): 6.2 µM | CC50 [39, 40]: 29.8 µM | TGI ([39]; read-out: TGI): 13.6 µM | GI50 ([39]; read-out: pGI50 (converted)): 6.17 µM | CC50 [39, 41]: 29.5 µM | TGI ([39]; read-out: pTGI (converted)): 13.5 µM
